Assay [1] in a line: Inhibition of Influenza B virus (B/Yokohama/UT2203/2005)) neuraminidase N294S mutant after 30 mins by fluorescence analysis. The method in brief:
(§1)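 Virus NA source was mixed with compound in 32.5 mM MES-NaOH pH 6.5 with 4 mM CaCl2 and preincubated 10 min at room temperature. Reaction ran 30 min at room temperature with 100 μM (final) 4-MU-NANA. Fluorescence was read at ex 360/em 460 nm, in triplicate. IC50 came from linear regression of residual activity against log concentration, using concentrations giving 10–90% residual activity.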

The nature of assay [2]: Inhibition of Influenza B virus (B/Yokohama/UT3318/2005)) neuraminidase N294S mutant after 30 mins by fluorescence analysis. The method in brief: as §1

Regarding `CC(=O)N[C@H]1[C@H]([C@H](O)[C@H](O)CO)OC(C(=O)O)=C[C@@H]1NC(=N)N` [ZANAMIVIR], the half-maximal inhibitory concentration (IC50) (commonly the concentration that inhibits the measured activity by half) in assay [1] stood at 33.6 nM; in assay [2] it was 20 nM.

With `CO[C@@H]([C@@H]1OC(C(=O)O)=C[C@H](NC(=N)N)[C@H]1NC(C)=O)[C@H](O)CO` [LANINAMIVIR], the half-maximal inhibitory concentration (IC50) in assay [1] was 48.9 nM; in assay [2] it was 30.2 nM.

Values taken from ChEMBL document CHEMBL1629572 (Antimicrob Agents Chemother, 2009).
